A word on the MIC: it is the smallest concentration in the dilution series that meets the test's criterion for growth inhibition. The low end stands for greater potency, the high end for weaker potency. One may read the IC50 as the midpoint of a concentration-inhibition curve.

Data set [1] relates to Mycobacterium avium. In words: Antimycobacterial activity against pyrazinamide-resistant Mycobacterium avium CNCTC My 152/73 after 5 days by microplate alamar blue assay. The format is functional. The settings on record: CNCTC My 152/73, 120 h. In a few lines:
(§1)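 Microplate alamar blue assay run at pH 5.6, using conditions optimized for pyrazinamide. Strains came from the Czech National Collection of Type Cultures. MIC was read in µg/mL and converted to µM using molecular weight.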
A general note: The colour change of resazurin is a common sign of viable cells or microbes.

A further data set concerns HepG2. The data set can be described thus: Cytotoxicity against human HepG2 cells after 24 hrs. The format is cell-based. The settings on record: HepG2, 24 h. The method in brief: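 HepG2 human liver cells; loss of viability measured by a colorimetric tetrazolium-reduction assay. IC50 derived from the toxicity curves. Where limited solubility in the culture medium capped the tested concentration, only an estimate of the toxic concentration was given.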

Data set [2] is described as follows: Selectivity index, ratio of IC50 for human HepG2 cells to MIC for Mycobacterium tuberculosis H37Rv CNCTC My 331/88. The format is toxicity, cell-based. The settings on record: read-out: Selectivity Index. In a few lines: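 HepG2 human liver cell viability was measured by a colorimetric tetrazolium-reduction assay, and IC50 was derived from the toxicity curves. MIC against M. tuberculosis H37Rv came from the alamar blue microplate assay at pH 5.6. SI = IC50/MIC, both in molar units.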

The nature of data set [3]: Lipophilicity, log K of the compound by HPLC analysis. The format is physicochemical.
For data set [4], the system named is Mycobacterium avium. The data set can be described thus: Antimycobacterial activity against pyrazinamide-resistant Mycobacterium avium CNCTC My 80/72 after 5 days by microplate alamar blue assay. The format is functional. To be noted: CNCTC My 80/72, 120 h. In a few lines: as §1
The next data set concerns Mycobacterium kansasii. In words: Antimycobacterial activity against pyrazinamide-resistant Mycobacterium kansasii CNCTC My 235/80 after 5 days by microplate alamar blue assay. The settings on record: CNCTC My 235/80, 120 h. The format is functional. In a few lines:
as §1

The subject of data set [5] is Mycobacterium tuberculosis. In words: Antimycobacterial activity against Mycobacterium tuberculosis H37Rv CNCTC My 331/88 after 5 days by microplate alamar blue assay. The format is functional. To be noted: H37Rv CNCTC My 331/88, 120 h. The method in brief:
as §1

Data set [6] concerns Trichophyton mentagrophytes. The data set can be described thus: Antifungal activity against Trichophyton mentagrophytes 445 after 72 to 120 hrs by microdilution broth method. The format is functional, organism-based. On the technique in general: In broth dilution the organism is exposed to a series of concentrations in liquid medium.
For the next data set, the system named is Lichtheimia corymbifera. The data set can be described thus: Antifungal activity against Absidia corymbifera 272 after 72 to 120 hrs by microdilution broth method. The format is functional, organism-based.
In the next data set the test system is Aspergillus fumigatus. In words: Antifungal activity against Aspergillus fumigatus 231 after 72 to 120 hrs by microdilution broth method. The format is functional, organism-based.
For the next data set, the system named is Nakaseomyces glabratus. The data set can be described thus: Antifungal activity against Candida glabrata 20/I after 72 to 120 hrs by microdilution broth method. The format is functional, organism-based.
The test system of a further data set is Trichosporon asahii. In words: Antifungal activity against Trichosporon asahii 1188 after 72 to 120 hrs by microdilution broth method. The format is functional, organism-based.
The next data set has as its system Pichia kudriavzevii. In words: Antifungal activity against Candida krusei E28 after 72 to 120 hrs by microdilution broth method. The format is functional, organism-based.
A further data set relates to Candida tropicalis. The data set can be described thus: Antifungal activity against Candida tropicalis 156 after 72 to 120 hrs by microdilution broth method. The format is functional, organism-based.
Another data set concerns Candida albicans. In words: Antifungal activity against Candida albicans ATCC 44859 after 72 to 120 hrs by microdilution broth method. The format is functional, organism-based.
The subject of data set [7] is Trichophyton mentagrophytes. In words: Antifungal activity against Trichophyton mentagrophytes after 72 to 120 hrs by microdilution broth method. The format is functional, organism-based.
The test system of data set [8] is Staphylococcus epidermidis. In words: Antibacterial activity against Staphylococcus epidermidis H 6966/08 after 48 hrs by microdilution broth method. The format is functional. In a few lines: (§2)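 Antibacterial screen with compound concentrations up to a highest level of 500 µM. Results expressed as MIC in µM.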
The test system of data set [9] is Klebsiella pneumoniae. The data set can be described thus: Antibacterial activity against ESBL positive Klebsiella pneumoniae J 14368/08 after 24 to 48 hrs by microdilution broth method. The format is functional, organism-based. The method in brief: as §2
For data set [10], the system named is Klebsiella pneumoniae. In words: Antibacterial activity against Klebsiella pneumoniae D 11750/08 after 24 to 48 hrs by microdilution broth method. The format is functional, organism-based. The method in brief: as §2
In the next data set the test system is Enterococcus sp. The data set can be described thus: Antibacterial activity against Enterococcus sp. J 14365/08 after 24 to 48 hrs by microdilution broth method. The format is functional, organism-based. The method in brief:
as §2

The subject of data set [11] is Staphylococcus epidermidis. In words: Antibacterial activity against methicillin-resistant Staphylococcus epidermidis H 5996/08 after 24 to 48 hrs by microdilution broth method. The format is functional, organism-based.
The next data set has as its system Pseudomonas aeruginosa. The data set can be described thus: Antibacterial activity against Pseudomonas aeruginosa CCM 1961 after 24 to 48 hrs by microdilution broth method. The format is functional, organism-based. In a few lines: as §2
The next data set relates to Escherichia coli. The data set can be described thus: Antibacterial activity against Escherichia coli CCM 4517 after 24 to 48 hrs by microdilution broth method. The format is functional, organism-based. The method in brief: as §2
The test system of a further data set is Staphylococcus aureus. In words: Antibacterial activity against Staphylococcus aureus CCM 4516/08 after 24 to 48 hrs by microdilution broth method. The format is functional, organism-based. In a few lines: as §2
Data set [12] deals with Staphylococcus epidermidis. The data set can be described thus: Antibacterial activity against Staphylococcus epidermidis H 6966/08 up to 500 uM after 24 to 48 hrs by microdilution broth method. The format is functional, organism-based. In a few lines:
as §2

The structures appear in SMILES notation. Activity calls are given as the source filed them.

Consider `NC(=O)c1cncc(Cl)n1`, for which the minimum inhibitory concentration (MIC) was over 100 µg/mL in the data set on Mycobacterium avium [1], over 100 µg/mL in the data set with Mycobacterium avium [4], over 100 µg/mL against Mycobacterium kansasii and 635 µM in data set [5]. This molecule also registered an IC50 in the data set on HepG2 of 3.5 mM. Further, the selectivity ratio in [2] was 5.5. In data set [3], the “log K” value was -0.4165. Moreover, the result (in data set [6]; in the data set on Lichtheimia corymbifera; in the data set on Aspergillus fumigatus; with Nakaseomyces glabratus; in the data set with Trichosporon asahii; with Pichia kudriavzevii) was inactive. In addition, the result (in the data set with Candida tropicalis; in the data set with Candida albicans; in [7]; in data set [8]; in the data set with Klebsiella pneumoniae [9]; in the data set with Klebsiella pneumoniae [10]) was inactive. In addition, the outcome (in the data set with Enterococcus sp.; in [11]; with Pseudomonas aeruginosa; in the data set with Escherichia coli; with Staphylococcus aureus; in data set [12]) was inactive.

Turning to `NC(=O)c1cnccn1` [PYRAZINAMIDE], the MIC with Mycobacterium avium [1] is over 100 µg/mL; in the data set on Mycobacterium avium [4], over 100 µg/mL; against Mycobacterium kansasii, over 100 µg/mL; in [5] it was 102 µM. For the same molecule, in the data set on HepG2, the IC50 was over 10 mM. For the same molecule, in data set [2], the selectivity ratio is over 98.1. In [3], the “log K” value is reported as -0.6872.

Take `CCCCCCCCNc1cncc(C(N)=O)n1`: the MIC against Mycobacterium avium [1] is 100 µM; in the data set with Mycobacterium avium [4], 100 µM; against Mycobacterium kansasii it was 100 µM; in data set [5] it was 6 µM. In the data set on HepG2, this molecule came in with an IC50 of 0.161 mM. Further, the selectivity ratio in data set [2] amounted to 25.8. Also, in data set [3], the “log K” value was found to be 0.6514. Further, the outcome (in [6]; in the data set with Lichtheimia corymbifera; in the data set with Aspergillus fumigatus; in the data set with Nakaseomyces glabratus; in the data set on Trichosporon asahii; in the data set with Pichia kudriavzevii) was inactive. The result (with Candida tropicalis; with Candida albicans; in data set [7]; in [8]; in the data set with Klebsiella pneumoniae [9]; in the data set with Klebsiella pneumoniae [10]) was inactive. The result (with Enterococcus sp.; in data set [11]; in the data set on Pseudomonas aeruginosa; with Escherichia coli; with Staphylococcus aureus; in [12]) was inactive.

Regarding `CCCCCCNc1cnc(C(N)=O)cn1`, the MIC in the data set with Mycobacterium avium [1] was over 100 µg/mL; in the data set on Mycobacterium avium [4] it was over 100 µg/mL; against Mycobacterium kansasii, 100 µg/mL; in data set [5], 225 µM. For the same molecule, in data set [3], the “log K” value is 0.2389. The outcome (in data set [6]; in the data set with Lichtheimia corymbifera; in the data set on Aspergillus fumigatus; with Nakaseomyces glabratus; with Trichosporon asahii; in the data set with Pichia kudriavzevii) was inactive. Also, the outcome (in the data set with Candida tropicalis; in the data set with Candida albicans; in data set [7]; in data set [8]; in the data set with Klebsiella pneumoniae [9]; with Klebsiella pneumoniae [10]) was inactive. Further, the result (with Enterococcus sp.; in [11]; in the data set with Pseudomonas aeruginosa; in the data set with Escherichia coli; in the data set on Staphylococcus aureus; in data set [12]) was inactive.

With `CNc1cnc(C(N)=O)cn1`, the MIC (in the data set with Mycobacterium avium [1]; in the data set on Mycobacterium avium [4]; in the data set on Mycobacterium kansasii; in [5]) was over 100 µg/mL in each case. For the same molecule, in data set [3], the “log K” value is -0.6878. Moreover, the result (in [6]; with Lichtheimia corymbifera; in the data set on Aspergillus fumigatus; in the data set with Nakaseomyces glabratus; in the data set with Trichosporon asahii; with Pichia kudriavzevii) was inactive. The result (with Candida tropicalis; in the data set with Candida albicans; in data set [7]; in [8]; with Klebsiella pneumoniae [9]; with Klebsiella pneumoniae [10]) was inactive. In addition, the outcome (in the data set with Enterococcus sp.; in data set [11]; in the data set with Pseudomonas aeruginosa; in the data set on Escherichia coli; in the data set on Staphylococcus aureus; in data set [12]) was inactive.

Regarding `CCNc1cnc(C(N)=O)cn1`, the minimum inhibitory concentration (MIC) (against Mycobacterium avium [1]; in the data set on Mycobacterium avium [4]; in the data set on Mycobacterium kansasii; in [5]) was over 100 µg/mL in each case. Also, the “log K” value in [3] is recorded as -0.552. Moreover, the outcome (in data set [6]; with Lichtheimia corymbifera; with Aspergillus fumigatus; with Nakaseomyces glabratus; with Trichosporon asahii; in the data set with Pichia kudriavzevii) was inactive. Further, the outcome (in the data set on Candida tropicalis; with Candida albicans; in data set [7]; in data set [8]; in the data set with Klebsiella pneumoniae [9]; with Klebsiella pneumoniae [10]) was inactive. Further, the result (in the data set on Enterococcus sp.; in data set [11]; in the data set on Pseudomonas aeruginosa; in the data set on Escherichia coli; in the data set on Staphylococcus aureus; in data set [12]) was inactive.

For `NC(=O)c1cnc(NCCCc2ccccc2)cn1`, the MIC in the data set on Mycobacterium avium [1] was over 100 µg/mL; in the data set on Mycobacterium avium [4] it was over 100 µg/mL; against Mycobacterium kansasii, 100 µg/mL; in [5], 98 µM. Also, in data set [3], the “log K” value came to 0.1408. Moreover, the result (in data set [6]; in the data set on Lichtheimia corymbifera; in the data set on Aspergillus fumigatus; in the data set with Nakaseomyces glabratus; in the data set with Trichosporon asahii; in the data set with Pichia kudriavzevii) was inactive. Further, the outcome (in the data set on Candida tropicalis; in the data set with Candida albicans; in [7]; in data set [8]; in the data set with Klebsiella pneumoniae [9]; in the data set with Klebsiella pneumoniae [10]) was inactive. The result (in the data set on Enterococcus sp.; in data set [11]; with Pseudomonas aeruginosa; in the data set on Escherichia coli; with Staphylococcus aureus; in data set [12]) was inactive.

On to `CCCNc1cnc(C(N)=O)cn1`, for which the MIC (against Mycobacterium avium [1]; against Mycobacterium avium [4]; against Mycobacterium kansasii; in [5]) was over 100 µg/mL in each case. Further, in data set [3], the “log K” value was -0.3878. In addition, the result (in data set [6]; in the data set with Lichtheimia corymbifera; in the data set with Aspergillus fumigatus; with Nakaseomyces glabratus; in the data set with Trichosporon asahii; in the data set with Pichia kudriavzevii) was inactive. Also, the outcome (in the data set on Candida tropicalis; in the data set on Candida albicans; in data set [7]; in data set [8]; in the data set on Klebsiella pneumoniae [9]; with Klebsiella pneumoniae [10]) was inactive. Further, the result (with Enterococcus sp.; in [11]; with Pseudomonas aeruginosa; in the data set on Escherichia coli; with Staphylococcus aureus; in [12]) was inactive.

(Values after ChEMBL document CHEMBL3102810, “Alkylamino derivatives of pyrazinamide: synthesis and antimycobacterial evaluation” (Bioorg Med Chem Lett, 2014).)
